Series [1] in a line: Lipophilicity, log P of the compound by RP-HPLC analysis. It is filed as physicochemical.
Series [2] in a line: (§1) Metabolic stability in human liver microsome assessed as compound remaining after 10 mins. It is filed as ADME, microsomes. The conditions noted are these: liver microsomes, read-out: Stability.
Series [3] has as its system Liver microsomes. The description is as §1. It is filed as ADME. The settings on record: microsomes, 10 min.
In series [4] the test system is Liver microsomes. The series is described as follows: (§2) Metabolic stability in rat liver microsomes assessed as compound remaining after 10 mins. The conditions noted are these: microsomes, 10 min. It is filed as ADME, Microsome. The method in brief:
(§3)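 Liver microsomes incubated for 10 min; read-out is percentage of parent remaining.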

The nature of series [5]: Oral bioavailability in rat at 1 mg/kg. It is filed as ADME, organism-based. The conditions noted are these: in vivo. The method in brief:
(§4)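 Rat PK. Dosing was either 1 mg/kg IV/PO in 10% DMAC/10% EtOH/10% cremophor/70% H2O, or 1 mg/kg IV in 10% EtOH/10% cremophor/80% H2O, or 2 mg/kg IV with 5 mg/kg PO in 10% EtOH/10% cremophor/80% H2O. Read-outs: CL, Vss, t1/2, F.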

The test system of the next series is Rattus norvegicus. The experiment in a line: Volume of distribution at steady state in rat at 1 mg/kg, iv and po. Also on record: dose 1 mg/kg, route oral. It is filed as ADME, organism-based. The conditions noted are these: in vivo. The procedure, abridged:
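Rats dosed at 1 mg/kg by both IV and PO routes in 10% DMAC/10% EtOH/10% cremophor/70% H2O. Steady-state volume of distribution was derived from the IV plasma profile.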

Series [6] is described as follows: Half life in rat at 1 mg/kg, iv and po. It is filed as ADME, organism-based. Details: dose 1 mg/kg, route oral. The conditions noted are these: in vivo. The method in brief: as §4
A short description of series [7]: Permeability from apical to basolateral side of human Caco2 cells. It is filed as ADME, cell-based. The settings on record: Caco-2, read-out: permeability. In general terms: Caco-2 cells form a polarised layer with tight junctions and transporters.
Series [8] is described as follows: as §2. The settings on record: liver microsomes, read-out: Stability. It is filed as ADME, Microsome. The procedure, abridged:
as §3
On the technique in general: Liver microsomes are a subcellular fraction often used to study metabolism.

The subject of series [9] is Plasma. The series is described as follows: Plasma concentration in rat at 1 mg/kg, iv followed by administered 25 mg/kg/hr of sustaining dose. It is filed as ADME, organism-based. The settings on record: in vivo. The procedure, abridged: (§5)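 Rats pretreated IV with a loading dose plus sustaining infusion (1 + 2.5, 1 + 5, 1 + 10 or 1 + 25 mg/kg + mg/kg/h). Arterial thrombosis was induced with FeCl2, and thrombus weight was measured; plasma concentrations were measured at each dose. n=6–8 per dose. Vehicle controls received 10% DMA/90% 5% dextrose IV.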

Series [10] has as its system Plasma. The experiment in a line: Plasma concentration in rat at 1 mg/kg, iv followed by administered 10 mg/kg/hr of sustaining dose. The conditions noted are these: in vivo. It is filed as ADME, organism-based. The procedure, abridged:
as §5

Series [11] relates to Plasma. The experiment in a line: Plasma concentration in rat at 1 mg/kg, iv followed by administered 5 mg/kg/hr of sustaining dose. The conditions noted are these: in vivo. It is filed as ADME, organism-based. The method in brief: as §5
Series [12] concerns Plasma. The experiment in a line: Plasma concentration in rat at 1 mg/kg, iv followed by administered […] of sustaining dose. The settings on record: in vivo. It is filed as ADME, organism-based.
Series [13] relates to Plasma. The series is described as follows: Plasma concentration in rabbit cuticle bleeding model at 15 mg/kg, iv followed by administered 23.4 mg/kg/hr of sustaining dose. It is filed as ADME, organism-based, Oryctolagus cuniculus. The conditions noted are these: in vivo. The procedure, abridged:
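Rabbit cuticle bleeding model with IV loading dose plus sustaining infusion (15 or 9 mg/kg + 23.4 mg/kg/h). Measured ex vivo platelet aggregation blockade, cuticle bleeding time, average plasma concentration and blood pressure.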

The nature of series [14]: Half life in rat at 1 mg/kg, iv. It is filed as ADME, organism-based. Also on record: dose 1 mg/kg, route intravenous. The conditions noted are these: in vivo. The method in brief:
as §4

Series [15] in a line: Clearance in rat at 1 mg/kg, iv. It is filed as ADME, organism-based. Also on record: dose 1 mg/kg, route intravenous. The conditions noted are these: in vivo. The procedure, abridged: as §4
A short description of series [16]: Volume of distribution at steady state in rat at 1 mg/kg, iv. It is filed as ADME, organism-based. Details: dose 1 mg/kg, route intravenous. The settings on record: in vivo, read-out: Vdss. The method in brief:
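Rat PK: single 1 mg/kg IV dose in 10% EtOH/10% cremophor/80% H2O. Vss was derived from plasma concentration–time data.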

Series [17] is described as follows: Half life in rat at 2 mg/kg, iv and 5 mg/kg, po. It is filed as ADME, organism-based. The conditions noted are these: in vivo. The procedure, abridged:
as §4

Series [18] can be described thus: Oral bioavailability in rat at 5 mg/kg. It is filed as ADME, organism-based. The conditions noted are these: in vivo. The method in brief: as §4
Series [19] can be described thus: Volume of distribution at steady state in rat at 2 mg/kg, iv and 5 mg/kg, po. It is filed as ADME, organism-based. The conditions noted are these: in vivo, read-out: Vdss. The method in brief:
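Rats given 2 mg/kg IV and 5 mg/kg PO in 10% EtOH/10% cremophor/80% H2O. Vss was obtained from the IV pharmacokinetic profile.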

Series [20] in a line: Clearance in rat at 2 mg/kg, iv and 5 mg/kg, po. It is filed as ADME, organism-based. The settings on record: in vivo. The method in brief:
as §4

Structures are written as SMILES.

A word on the logP: it is a log measure of how a compound divides between an organic and an aqueous phase. By bioavailability is commonly meant dose-corrected exposure relative to a reference, in per cent. As usually defined, the half-life is the time in which the quantity being followed falls by half. A high value points to slow decline.

In the case of `CN(C)CC(C)(C)COc1ccc(NC(=O)Nc2cccnc2Oc2ccccc2[Si](C)(C)C)cc1`, in [1], the logP was 4.7. In addition, the remaining at 10 min in series [2] worked out at 29%.
With `CN(C)Cc1ccc(-c2ccc(NC(=O)Nc3cccnc3Oc3ccccc3C(C)(C)C)c(F)c2)cc1`, the logP in series [1] was found to be 5.4.
Take `CN(C)CC(C)(C)COc1ccc(NC(=O)Nc2cccnc2Oc2ccccc2C(C)(C)C)c(F)c1`: the logP in [1] stood at 5.2. For the same compound, the Stability entry with Liver microsomes [3] and with Liver microsomes [4] was “Unstable” in each case.
In series [1], `CN1CCN(c2ccc(NC(=O)Nc3cccnc3Oc3ccccc3C(C)(C)C)cc2)CC1` came in with a logP of 3.9.
On to `CC(C)CN1CCC(COc2ccc(NC(=O)Nc3cccnc3Oc3ccccc3C(C)(C)C)cc2)CC1`, for which the log partition coefficient (logP) in [1] came to 4.5.
On the same count and under the same terms, to `CC(C)(C)c1ccccc1Oc1ncccc1NC(=O)Nc1ccc(C2(CO)CC2)cc1` belongs 4.6; to `CC(C)(C)c1ccccc1Oc1ncccc1NC(=O)Nc1ccc(OCC2CCN(Cc3ccccc3)CC2)cc1F`, 5.8; to `CC(C)(C)c1ccccc1Oc1ncccc1NC(=O)Nc1ccc(-c2ccccc2CO)cc1F`, 5.5.
The same measure, in the same setting: to `CN(C)Cc1ccc(NC(=O)Nc2cccnc2Oc2ccccc2C(C)(C)C)c(F)c1` belongs 4.2; to `CC(C)CCN1CCC(COc2ccc(NC(=O)Nc3cccnc3Oc3ccccc3C(C)(C)C)c(F)c2)CC1`, 5.5; to `CC(C)(C)c1ccccc1Oc1ncccc1NC(=O)Nc1ccc(N2CCNCC2)cc1`, 3.2.
The same measure, in the same setting: next, `COCC1(c2ccc(NC(=O)Nc3cccnc3Oc3ccccc3C(C)(C)C)cc2)CC1`: 5.2; `CC(C)(C)c1ccccc1Oc1ncccc1NC(=O)Nc1ccc(N2CCCCC2)cc1`: 5.5.
Turning to `CN(C)CC(C)(C)COc1ccc(NC(=O)Nc2cccnc2Oc2ccccc2C(C)(C)C)cc1`, in [1], the lipophilicity (logP) was 5.1. The remaining at 10 min in series [2] stood at 12%. Moreover, the Stability entry in the series on Liver microsomes [4] is given as “Unstable”.
The compound `CC(C)(C)c1ccccc1Oc1ncccc1NC(=O)Nc1ccc(C2(CN3CCCC3)CC2)cc1` yielded a logP in series [1] of 3.7.
As for `CC(C)(C)c1ccccc1Oc1ncccc1NC(=O)Nc1ccc(OC(F)(F)F)cc1`, the logP in series [1] was 5.7. Moreover, in [5], the bioavailability came out at 7%. Moreover, the Vdss in the series on Rattus norvegicus worked out at 5.6 L/kg. The same compound showed a half-life in series [6] of 900 min. The Papp A→B in series [7] amounted to 2.1 ×10⁻⁶ cm/s. In addition, the remaining at 10 min in [8] is 86%.
In turn, `CC(C)N1CCC(COc2ccc(NC(=O)Nc3cccnc3Oc3ccccc3C(C)(C)C)c(F)c2)CC1` gave a logP in [1] of 3.8.
With `CC(C)(C)c1ccccc1Oc1ncccc1NC(=O)Nc1ccc(N2CCN(Cc3ccccc3)CC2)cc1`, the lipophilicity (logP) in [1] came out at 5.8.
The same measure, in the same setting: to `COC(=O)C1(c2ccc(NC(=O)Nc3cccnc3Oc3ccccc3C(C)(C)C)cc2)CC1` belongs 5.1.
In series [1], `CN(C)Cc1ccccc1-c1ccc(NC(=O)Nc2cccnc2Oc2ccccc2C(C)(C)C)c(F)c1` came in with a logP of 5.3. For the same compound, the concentration was found to be 13.7 µM in the series with Plasma [9]; 8.5 µM with Plasma [10]; 3.6 µM in the series on Plasma [11]; 1300 nM with Plasma [12]; 5 µM in the series with Plasma [13]. Further, the Stability entry in the series on Liver microsomes [3] is reported as “Unstable”. The half-life in series [14] was 90 min. Moreover, the clearance in series [15] was found to be 158 mL/min/kg. Further, in [16], the Vd turned out to be 8.7 L/kg. For the same compound, in series [8], the remaining at 10 min was 24%.
The compound `CC(C)CN1CCC(COc2ccc(NC(=O)Nc3cccnc3Oc3ccccc3C(C)(C)C)c(F)c2)CC1` returned a lipophilicity (logP) in series [1] of 5.2. The compound further gave a half-life in series [17] of 204 min. For the same compound, in series [18], the bioavailability was 40%. The Vd in series [19] is 5 L/kg. In series [20], this compound registered a clearance of 22 mL/min/kg. In series [7], the Papp A→B was determined as 1.6 ×10⁻⁶ cm/s. Also, in [8], the remaining at 10 min was found to be 67%.
In the case of `CN(C)Cc1cccc(-c2ccc(NC(=O)Nc3cccnc3Oc3ccccc3C(C)(C)C)c(F)c2)c1`, in series [1], the lipophilicity (logP) turned out to be 5.5.
As for `CC(C)(C)c1ccccc1Oc1ncccc1NC(=O)Nc1ccc(N2CCOCC2)cc1F`, the logP in series [1] is 4.5.

The values above are taken from ChEMBL document CHEMBL2380307, “Discovery of diarylurea P2Y(1) antagonists with improved aqueous solubility” (Bioorg Med Chem Lett, 2013).
